Source: PMC9291769 (Chemmedchem, 2021)
Each block holds one compound with its values, some of them ahead of it.

Columns and labels:
IDO1 = IDO1 (Homo sapiens, UniProt P14902); experiment: Cellular IDO1 inhibition; assay type: cell-based; conditions: A375 cell line, IFN-γ, 48 h; for IDO cellular assay inhibition [%] @ 10 μM±SD: L-Kyn by HPLC; for IC50: IC50±SD [μM]
How it was run: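 A375 cells (0.5×10^5/well) were grown overnight, then given test compound (serial dilutions 0.01–30 µM, or single 10 µM) with human IFN-γ (500 U/mL final) and 0.1% DMSO for 48 h. Medium was deproteinized with 20% CCl₃COOH. L-Kyn was quantified by C18 HPLC at 330 nm against a calibration curve; % inhibition was taken versus basal levels. IC50s came from concentration-response curves, ≥3 experiments in triplicate.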

A375 cells = experiment: MTT cell viability assay; assay type: cell-based, human; conditions: 48 h
How it was run: (§1)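 A375 cells were kept in high-glucose DMEM with 10% heat-inactivated FBS, 2 mM L-glutamine and pen/strep. Cells were seeded at 0.5×10^5/well and exposed to 10 µM test compound for 48 h at 37 °C, 5% CO₂, then given MTT. Viability = 100(x−y)/(z−y), where x, y and z are absorbance of treated, resting and untreated cells. Mean ± SD, ≥3 experiments in triplicate.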

MTT cell viability assay = assay type: cell-based, human; conditions: human, A375 cells, Cell viability [%] @ 10 μM±SD
How it was run: as §1

TDO (P1.TDO) = TDO (P1.TDO) (Homo sapiens, UniProt P48775); experiment: IDO1 and TDO selectivity assay, P1.TDO cells; assay type: cell-based; conditions: 10 μM, 16 h
How it was run: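 Mouse mastocytoma P815-derived P1.HTR cells, stably electroporated with a human TDO plasmid and selected in puromycin, grown in IMDM with 1 mM glutamine and penicillin/streptomycin, used at ≤10th passage. Cells incubated 16 h with 10 μM test compound; DMSO vehicle as control. Supernatant L-Kyn measured by HPLC-UV (C18 column) against a calibration curve, detection limit 0.05 μM. Triplicate.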

[1] = In vitro metabolic stability in rat liver S9 fraction; assay type: in vitro ADME; conditions: rat liver S9 with NADPH, 5 μM substrate, 37 °C
How it was run: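 Pooled male Sprague Dawley rat liver S9 (1.5 mg/mL final protein) was used in 50 mM Tris pH 7.4 with 3.3 mM MgCl₂, 1.3 mM β-NADP, 3.3 mM glucose 6-phosphate, 0.4 U/mL G6PDH and 1% acetonitrile. Test compound was 5 µM, shaken 60 min at 37 °C. Controls lacked S9 or cofactors. Reactions were stopped with ice-cold acetonitrile and centrifuged; residual substrate was measured.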

[2] = tested on: CYP (aminopyrine N-demethylase activity); experiment: CYP inhibition: aminopyrine N-demethylase assay in rat liver microsomes; assay type: in vitro ADME; conditions: rat liver microsomes, 1, 10 and 100 μM
How it was run: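 Aminopyrine N-demethylation by rat liver microsomes, with inhibition read as the […] after aminopyrine incubation. Ketoconazole served as the reference CYP inhibitor.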

holo-IDO1 = holo-IDO1 (Homo sapiens, UniProt P14902); experiment: Heme detection; assay type: binding; conditions: 1 μM holo-IDO1, 120 min, 37 °C; VS9 different concentrations, epacadostat 20 μM
How it was run: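 1 µM holo-IDO1 in 100 mM potassium phosphate (pH 7.2) with 1 mM CHAPS was incubated with varying test-compound concentrations, or 20 µM reference inhibitor, for 120 min at 37 °C. Samples were diluted 100-fold, and free heme was measured with a hemin detection kit at 570 nm. Values are relative to untreated, mean of n=3 ± SD.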

IDO1, sequence (P14902 whole entry): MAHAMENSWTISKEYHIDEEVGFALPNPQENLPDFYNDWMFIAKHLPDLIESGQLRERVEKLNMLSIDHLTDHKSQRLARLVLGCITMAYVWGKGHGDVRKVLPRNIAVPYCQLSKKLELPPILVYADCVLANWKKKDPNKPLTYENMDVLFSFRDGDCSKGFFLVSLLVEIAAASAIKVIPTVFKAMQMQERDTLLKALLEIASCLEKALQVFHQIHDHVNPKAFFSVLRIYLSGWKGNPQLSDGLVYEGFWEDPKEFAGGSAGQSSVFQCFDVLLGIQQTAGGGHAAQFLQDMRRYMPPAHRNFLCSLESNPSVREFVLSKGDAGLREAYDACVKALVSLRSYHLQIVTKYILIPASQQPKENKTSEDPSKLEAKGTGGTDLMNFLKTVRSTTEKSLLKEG
TDO (P1.TDO), sequence (P48775 whole entry): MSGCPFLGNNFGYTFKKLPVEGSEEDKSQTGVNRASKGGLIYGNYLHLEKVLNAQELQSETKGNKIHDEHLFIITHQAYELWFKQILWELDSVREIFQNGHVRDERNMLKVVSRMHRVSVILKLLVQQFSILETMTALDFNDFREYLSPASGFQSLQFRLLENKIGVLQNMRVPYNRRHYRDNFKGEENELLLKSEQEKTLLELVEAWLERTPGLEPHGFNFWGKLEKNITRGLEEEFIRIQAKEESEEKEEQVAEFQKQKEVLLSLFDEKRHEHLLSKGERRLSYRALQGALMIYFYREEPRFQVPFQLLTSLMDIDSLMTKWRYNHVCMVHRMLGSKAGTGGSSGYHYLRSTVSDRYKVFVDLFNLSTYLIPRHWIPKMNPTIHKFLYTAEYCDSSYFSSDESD
holo-IDO1, sequence (P14902 whole entry): as the sequence (P14902 whole entry) above

IDO cellular assay inhibition [%] @ 10 μM±SD (IDO1): 22±5%
Compound: 2‐Methyl‐3‐((pyridin‐3‐ylmethyl)amino)‐N‐((6‐(trifluoromethyl)‐[1,2,4]triazolo[4,3‐a]pyridin‐3‐yl)methyl)benzamide [Compound 11]
Cell viability [%] @ 10 μM±SD (A375 cells): 91±12.7%

Compound: O=C(NCc1nnc2ccc(C(F)(F)F)cn12)c1ccc(O)c(Br)c1 [Compound 12, 3‐Bromo‐4‐hydroxy‐N‐((6‐(trifluoromethyl)‐[1,2,4]triazolo[4,3‐a]pyridin‐3‐yl)methyl)benzamide]
viability at 48 h, 10 μM (MTT cell viability assay): 92 ± 12%

Compound: O=C(NCc1nnc2ccc(C(F)(F)F)cn12)c1cc(Br)c(O)cc1O [Compound 13, 5‐Bromo‐2,4‐dihydroxy‐N‐((6‐(trifluoromethyl)‐[1,2,4]triazolo[4,3‐a]pyridin‐3‐yl)methyl)benzamide]
viability at 48 h, 10 μM (MTT cell viability assay): 94 ± 2.8%

Compound: Cc1ccc(Br)c(C)c1C(=O)NCc1nnc2ccc(C(F)(F)F)cn12 [Compound 14, 3‐Bromo‐2,6‐dimethyl‐N‐((6‐(trifluoromethyl)‐[1,2,4]triazolo[4,3‐a]pyridin‐3‐yl)methyl)benzamide]
viability at 48 h, 10 μM (MTT cell viability assay): 100%

Compound: O=C(NCc1nnc2ccc(C(F)(F)F)cn12)c1c(F)ccc(Cl)c1Cl [Compound 15, 2,3‐Dichloro‐6‐fluoro‐N‐((6‐(trifluoromethyl)‐[1,2,4]triazolo[4,3‐a]pyridin‐3‐yl)methyl)benzamide]
viability at 48 h, 10 μM (MTT cell viability assay): 100 ± 0.7%

Compound: COc1cc(F)c(C(=O)NCc2nnc3ccc(C(F)(F)F)cn23)c(F)c1 [Compound 16, 2,6‐Difluoro‐4‐methoxy‐N‐((6‐(trifluoromethyl)‐[1,2,4]triazolo[4,3‐a]pyridin‐3‐yl)methyl)benzamide]
viability at 48 h, 10 μM (MTT cell viability assay): 100 ± 5.2%

Compound: COc1cc(C)c(C(=O)NCc2nnc3ccc(C(F)(F)F)cn23)c(C)c1 [Compound 17, 4‐Methoxy‐2,6‐dimethyl‐N‐((6‐(trifluoromethyl)‐[1,2,4]triazolo[4,3‐a]pyridin‐3‐yl)methyl)benzamide]
viability at 48 h, 10 μM (MTT cell viability assay): 89 ± 9.2%

Compound: O=C(NCc1nnc2ccc(C(F)(F)F)cn12)c1cc(-c2ccc(F)cc2)ccc1F [Compound 18, 4,4′‐Difluoro‐N‐((6‐(trifluoromethyl)‐[1,2,4]triazolo[4,3‐a]pyridin‐3‐yl)methyl)‐[1,1′‐biphenyl]‐3‐carboxamide]
viability at 48 h, 10 μM (MTT cell viability assay): 88 ± 16.8%

Compound: N#Cc1ccc(-c2ccc(F)c(C(=O)NCc3nnc4ccc(C(F)(F)F)cn34)c2)cc1 [Compound 19, 4′‐Cyano‐4‐fluoro‐N‐((6‐(trifluoromethyl)‐[1,2,4]triazolo[4,3‐a]pyridin‐3‐yl)methyl)‐[1,1′‐biphenyl]‐3‐carboxamide]
viability at 48 h, 10 μM (MTT cell viability assay): 97 ± 2.1%

Compound: Cc1ccccc1-c1ccc(F)c(C(=O)NCc2nnc3ccc(C(F)(F)F)cn23)c1 [Compound 20, 4‐Fluoro‐2′‐methyl‐N‐((6‐(trifluoromethyl)‐[1,2,4]triazolo[4,3‐a]pyridin‐3‐yl)methyl)‐[1,1′‐biphenyl]‐3‐carboxamide]
viability at 48 h, 10 μM (MTT cell viability assay): 100%

Compound: COc1ccc(-c2ccc(F)c(C(=O)NCc3nnc4ccc(C(F)(F)F)cn34)c2)cc1 [Compound 21, 4‐Fluoro‐4′‐methoxy‐N‐((6‐(trifluoromethyl)‐[1,2,4]triazolo[4,3‐a]pyridin‐3‐yl)methyl)‐[1,1′‐biphenyl]‐3‐carboxamide]
viability at 48 h, 10 μM (MTT cell viability assay): 78 ± 4.2%

Compound: Cc1ccc(-c2cccc(C(=O)NCc3nnc4ccc(C(F)(F)F)cn34)c2)cc1 [Compound 22, 4′‐Methyl‐N‐((6‐(trifluoromethyl)‐[1,2,4]triazolo[4,3‐a]pyridin‐3‐yl)methyl)‐[1,1′‐biphenyl]‐3‐carboxamide]
viability at 48 h, 10 μM (MTT cell viability assay): 93 ± 9.8%

IC50 (IDO1): 2 ± 0.3 µM | Residual peak area after RLS9 incubation (60 min) [1]: higher than 99%
Compound: Cc1ccc(-c2ccc(F)c(C(=O)NCc3nnc4ccc(C(F)(F)F)cn34)c2)cc1C [Compound 24, 4‐Fluoro‐3′,4′‐dimethyl‐N‐((6‐(trifluoromethyl)‐[1,2,4]triazolo[4,3‐a]pyridin‐3‐yl)methyl)‐[1,1′‐biphenyl]‐3‐carboxamide]
Kyn levels in P1.TDO cells (TDO (P1.TDO)): not able to induce a reduction of Kyn levels in P1.TDO | viability at 48 h, 10 μM (MTT cell viability assay): 95 ± 7.2%

IC50 (IDO1): 1.4 ± 0.5 µM | Residual peak area after RLS9 incubation (60 min) [1]: higher than 99% | CYP inhibition (aminopyrine N-demethylase activity) [2]: low inhibition at 10 and 100 μM
Compound: COc1ccc(-c2ccc(F)c(C(=O)NCc3nnc4ccc(C(F)(F)F)cn34)c2)cc1OC [Compound 25, 4‐Fluoro‐3′,4′‐dimethoxy‐N‐((6‐(trifluoromethyl)‐[1,2,4]triazolo[4,3‐a]pyridin‐3‐yl)methyl)‐[1,1′‐biphenyl]‐3‐carboxamide]
Kyn levels in P1.TDO cells (TDO (P1.TDO)): not able to induce a reduction of Kyn levels in P1.TDO | viability at 48 h, 10 μM (MTT cell viability assay): 94 ± 2.1%

Compound: O=C(NCc1nnc2ccc(Cl)cn12)c1cccc2cn[nH]c12 [Compound 30, N‐((6‐Chloro‐[1,2,4]triazolo[4,3‐a]pyridin‐3‐yl)methyl)‐1H‐indazole‐7‐carboxamide]
viability at 48 h, 10 μM (MTT cell viability assay): 98 ± 7.4%

Compound: COc1ccc(-c2ccc(F)c(C(=O)NCc3nnc4ccc(Cl)cn34)c2)cc1OC [Compound 32, N‐((6‐Chloro‐[1,2,4]triazolo[4,3‐a]pyridin‐3‐yl)methyl)‐4‐fluoro‐3′,4′‐dimethoxy‐[1,1′‐biphenyl]‐3‐carboxamide]
viability at 48 h, 10 μM (MTT cell viability assay): 98 ± 9.3%

IC50 (IDO1): 6.9 ± 0.8 µM
Compound: O=C(NCc1nnc2ccc3ccccc3n12)c1cccc2cn[nH]c12 [Compound 37, N‐([1,2,4]Triazolo[4,3‐a]quinolin‐1‐ylmethyl)‐1H‐indazole‐7‐carboxamide]
viability at 48 h, 10 μM (MTT cell viability assay): 100 ± 4.1%

IC50 (IDO1): 0.9 ± 0.02 µM
Compound: O=C(NCc1nnc2ccc3ccccc3n12)c1ccc(O)c(Br)c1 [Compound 38, N‐([1,2,4]Triazolo[4,3‐a]quinolin‐1‐ylmethyl)‐3‐bromo‐4‐hydroxybenzamide]
Kyn levels in P1.TDO cells (TDO (P1.TDO)): not able to induce a reduction of Kyn levels in P1.TDO | viability at 48 h, 10 μM (MTT cell viability assay): 95 ± 7.1% | CYP inhibition (aminopyrine N-demethylase activity) [2]: did not significantly inhibit CYP at the tested concentrations

IC50 (IDO1): 1.8 ± 0.2 µM | Residual peak area after RLS9 incubation (60 min) [1]: higher than 99%
Compound: COc1cc(C)c(C(=O)NCc2nnc3ccc4ccccc4n23)c(C)c1 [Compound 39, N‐([1,2,4]Triazolo[4,3‐a]quinolin‐1‐ylmethyl)‐4‐methoxy‐2,6‐dimethylbenzamide]
Kyn levels in P1.TDO cells (TDO (P1.TDO)): not able to induce a reduction of Kyn levels in P1.TDO | viability at 48 h, 10 μM (MTT cell viability assay): 94 ± 6.3%

IC50 (IDO1): 3.4 ± 0.3 µM | Residual peak area after RLS9 incubation (60 min) [1]: higher than 99%
Compound: COc1ccc(-c2ccc(F)c(C(=O)NCc3nnc4ccc5ccccc5n34)c2)cc1 [Compound 40, N‐([1,2,4]triazolo[4,3‐a]quinolin‐1‐ylmethyl)‐4‐fluoro‐4′‐methoxy‐[1,1′‐biphenyl]‐3‐carboxamide]
viability at 48 h, 10 μM (MTT cell viability assay): 97 ± 3.8%

Compound: O=C(NCc1nnc2ccccn12)c1cccc2cn[nH]c12 [Compound 42, N‐([1,2,4]Triazolo[4,3‐a]pyridin‐3‐ylmethyl)‐1H‐indazole‐7‐carboxamide]
viability at 48 h, 10 μM (MTT cell viability assay): 100%

Compound: O=C(NCc1cccc2ccccc12)c1cccc2cn[nH]c12 [Compound 44, N‐(Naphthalen‐1‐ylmethyl)‐1H‐indazole‐7‐carboxamide]
viability at 48 h, 10 μM (MTT cell viability assay): 99 ± 1%

levels of free heme after incubation with IDO1 (holo-IDO1): did not increase the levels of free heme
Compound: NS(=O)(=O)NCCNc1nonc1C(=NO)Nc1ccc(F)c(Br)c1 [epacadostat, reference compound]

CYP inhibition (aminopyrine N-demethylase activity) [2]: strong inhibition of CYP
Compound: CC(=O)N1CCN(c2ccc(OCC3COC(Cn4ccnc4)(c4ccc(Cl)cc4Cl)O3)cc2)CC1 (stereo not shown) [ketoconazole, reference compound]

IDO cellular assay inhibition [%] @ 10 μM±SD (IDO1): 34±1%
Compound: N‐((6‐(Trifluoromethyl)‐[1,2,4]triazolo[4,3‐a]pyridin‐3‐yl)methyl)‐9H‐fluorene‐4‐carboxamide [Compound 10]
Cell viability [%] @ 10 μM±SD (A375 cells): 90±14.8%
